System: MS2 coat protein
Experiment: apparent Kd, MS2 coat protein; higher = weaker binding; RNA-MaP array; FMN 200 µM where present
Summary of the method: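 The apparent Kd comes from binding curves fitted cluster by cluster, filtered, and summarised as a median. Those curves followed SNAP-549-labelled MS2 coat protein from 0.7 or 1.5 nM, doubling to 3 µM, on Illumina sequencing-chip clusters where stalled E. coli RNA polymerase had transcribed the designs, without and then with constant ligand. The buffer was 100 mM Tris-HCl pH 7.5, 80 mM KCl, 4 mM MgCl2, BSA, DTT, yeast tRNA and Tween-20, and green signal was normalised to red-channel RNA signal and control-cluster median Fmax.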

[1] = designed as: OFF switch for flavin mononucleotide, no ligand
[2] = ligand present: flavin mononucleotide, designed as: OFF switch for flavin mononucleotide
[3] = designed as: ON switch for flavin mononucleotide, no ligand
[4] = ligand present: flavin mononucleotide, designed as: ON switch for flavin mononucleotide

| Sequence | apparent Kd [1] [nM] | apparent Kd [2] [nM] | apparent Kd [3] [nM] | apparent Kd [4] [nM] |
| --- | --- | --- | --- | --- |
| CAGCAGUGUAAGAAGGCUGCUCCGAUAAGGAGCAGAGGAUAUUACAUGAGGAUCACCCAUGUAUGAACCAAUAGCUGAAAUAAA | 9.12 | 85.3 | – | – |
| UUCGUGCAGCGUUGCUGUACGCGUACAUGAGGAUCACCCAUGUAGGAUAUGGUACGCUUUGCGUGCUAGAAGGAUAUGGAGAGG | 15.2 | 18.9 | – | – |
| GGAUAGGACAGAGGAUAUACGUGCUAGAGAUACUAGCAAAAUUUCCUCACAUGAGGAUCACCCAUGUAGAAGGCUGUCCUAACG | 14.7 | 497 | – | – |
| ACAGCACGAGGAUAUACAUGAGGAUCACCCAUGUCUGAGGGAAGGCGAACGCCCUUGUGUAGAAGGCGUUGAUC | 91.4 | 112 | – | – |
| CUUCAGUCAGGAUAUGUUAAUCUCGCCACUCCACGAGCCGGACAGAAGGGACAUGAGGAUCACCCAUGUUAGAC | 30 | 22.4 | – | – |
| UAUGUAUUCGUAGGAUAUCCGUUGAGACCGUGUGGAGAAGGACGAACAUGAGGAUCACCCAUGUGUCAUGGUGUAGACAAUUUU | 65.5 | 220 | – | – |
| CUAGACAGAUCAGGAUAUCAUCGCAUGGUGCAUCCCUGUGAUUACAUGAGGAUCACCCAUGUGGAUGAGAAGGGAUUACUAUGU | 31.9 | 10.7 | – | – |
| UUCAUCAAUGAAGGAUAUCUAUGUCCAACAUGAGGAUCACCCAUGUUGAGGAUCACCUAUGUGUAGGAGAAGGUCAAUAUAACU | – | – | 8.56 | 8.54 |
| CCUAAGGACACAGGAUAUAGCGUGGCGGCUGGACUCCAACGGCGAACGGCGCUAGAAGGGUGACCACAUGAGGAUCACCCAUGU | – | – | 495 | 206 |
| UUUAUGUCAGGAUAUGAGUAGUAGAACAAUAGUACUACUACUCAGAAGGGACAUGAGGAUCACCCAUGUUCUUC | 16.7 | 46.6 | – | – |
| GUCCCACAUGAGGAUCACCCAUGUGAGGAUAUGGAUUCGCUGGCCGUAGCCAGUGGAUCCAGAAGGCGCGUGAU | 73.5 | 77.2 | – | – |
| GUAUCUUACUGAGGAUAUUUACGAUUAGUGUAGACAUGAGGAUCACCCAUGUGGCGUUAGUCACGGGAGAAGGCAGUUUGAUAC | – | – | 82.5 | 21.3 |
| AAAGGAGGGAGGACCGUACAUGAGGAUCACCCAUGUAUAUCACAGGAUAUAGCAUGUUUAGGCAUCUAGAAGGGUGAUCGGUCA | – | – | 186 | 37.7 |
| AAUUAUUAUUGAGGAUAUCGUAUUGAAACAAUACGAGAAGGCGGAAUAAACAUGAGGAUCACCCAUGUGAGCCUGAUGCUUAUG | 25 | 36.1 | – | – |
| GUGCAUUACGAGAAGGCGUACUGGUGAAUAUAAAACGACAAAGGUACAUGAGGAUCACCCAUGUACGAGGAUAUCGGUUUGGCU | 9.74 | 29.8 | – | – |
| UUCAUGUGAGGAUAUCAGUAGUAAAAAAAUAAAAUUACUACUGAGAAGGCACAUGAGGAUCACCCAUGUGUCUC | 22.1 | 26.6 | – | – |
| GUAGCUAUCGGAGGAUAUUCAUACCGGAAACGGACAUGAGGAUCACCCAUGUGGAGAAAGCCUUGGGAGAAGGCCGAUAGCUAC | – | – | 176 | 17.6 |
| GCUUGUGAAGGAUAUACUGGCGGCAUGCGCUCGACACGCGCACAUGAGGAUCACCCAUGUAGAAGGUCAAACGU | 17.2 | 17.7 | – | – |
| GAAGCAUGCAUUAACAUGAGGAUCACCCAUGUGAAAACACGUGAGGAUAUUGAUCUGAAGAAGAUCGAGAAGGCACCGUGCUAA | – | – | 14.1 | 9.11 |
| GGGUGACAUGAGGAUCACCCAUGUCAGGAUAUGAUACUAUGUACUUCGGUACAUAGUAUCAGAAGGGACAUCCC | 48.4 | 158 | – | – |
| UUAAUUCGAAACAUGAGGAUCACCCAUGUGUUGUGGUUAAUAUAGGAUAUGUGUAUACUUUUAUGACAGAAGGAUGAUGGUACU | – | – | 14.2 | 11.8 |
| UUUUAACAUGAGGAUCACCCAUGUGAGGAUAUCGAAAUUUAUAUUAAUAUUAAUUUAACGAGAAGGCACAUUUU | 101 | 93.7 | – | – |
| UUUCCUGAAGGAUAUUAAGAGCCAGACAUGAGGAUCACCCAUGUUCCUACAACGAACCUCUAAGAAGGUCAGGGCU | 20.9 | 21 | – | – |
| CGCUCUAUAUAUUUGGCAAGUAUCAGAAGGCGUUACAUGAGGAUCACCCAUGUUUUGAAUAGUAACGAGGAUAUGAUAUGAGCG | 22 | 24.2 | – | – |

| Sequence | apparent Kd [1] [nM] | apparent Kd [2] [nM] | apparent Kd [3] [nM] | apparent Kd [4] [nM] |
| --- | --- | --- | --- | --- |
| AAUAUGUUGCAGAAGGUUAUAUUUUUUUAGUACCUCAUGACAUGAGGAUCACCCAUGUAUUUGUUGAAGGAUAUGCAAUAUAUU | 23.1 | 20.8 | – | – |
| ACAUGAGGAUCACCCAUGUAUUACAUGGUUAAGUUUAUUAACAGAAGGCGAAAUUACCACUUUUUCGAGGAUAUGUAUUCUAUU | 35.7 | 60.8 | – | – |
| ACUAUACGAGGAUAUACUGACGGGCCUCGGGCGUCCCUGCGACAUGAGGAUCACCCAUGUAGAAGGCGUAUACU | 39.2 | 92.8 | – | – |
| AUUGUUAAGGUAGGAUAUAGUAAAAUGAUUUAAUUAGAAGGAUCUCACAUGAGGAUCACCCAUGUAAUAGGAUUACCCAUGUAU | 32.8 | 23.6 | – | – |
| GUAGAGUAAGGAUAUGGUGAAUAGGAUAGAAUGGUUAGAAACUAGAAGGUACAUGAGGAUCACCCAUGUAAUGU | 21.7 | 20.7 | – | – |
| CUGAUGUGAGGAUAUCUAAAAGAAACUGGGCAAAAUACCAGAGAGAAGGCACAUGAGGAUCACCCAUGUAACGA | 19.1 | 69.5 | – | – |
| AAUAUGUUGCAGAAGGCCAUGUUGUGGUAGUACCUCAUGACAUGAGGAUCACCCAUGUUUGUGUUGGAGGAUAUGCAAUAUAUU | 37.7 | 201 | – | – |
| GGGUACAUCGGAGGAUAUCAUGUAAAUACAUGAGGAUCACCCAUGUCGAUGGAGACAUCGGAGAUUGAGAAGGCCGGUGUACCG | – | – | 165 | 9.9 |
| AAUAACAGAGGAUAUACUAUUUUAUGUGUUUGUUGUUUUAAACAUGAGGAUCACCCAUGUAGAAGGCUGAAUAA | 21 | 26 | – | – |
| GGCUACGUUUCGUAGCAGCUAGGUGAGGAUAUUCAAUUUUUCACAUGAGGAUCACCCAUGUAUGUGAAGAAGGCGCCUAGAAAA | – | – | 11.7 | 4.83 |
| GGUCGUCACAUAUACAUGAGGAUCACCCAUGUAAAAUAACAUGAGGAUAUGGAUCCUAAUUGGAUCCAGAAGGCAUGGACGACC | – | – | 6.29 | 5.53 |
| GACAAGGGAGGAUAUGCACAAGGGAUAUCUGACAUGCCGAUACAUGAGGAUCACCCAUGUAGAAGGCCCGAAUA | 11.4 | 18.3 | – | – |
| UUCAGCUCGUCAGGAUAUACGUCACUGCUUCGGCAGUGUGGUAAGAUCACAUGAGGAUCACCCAUGUAGAAGGGACGAGCUGAU | 11.9 | 274 | – | – |
| AUUAAACAUGAGGAUCACCCAUGUCAACAAAGUCGAGGAUAUGGGCAUAUUAUCUUAUUACCAGAAGGCGAAUAAU | – | – | 390 | 44 |
| AGCGUGUAAGGAUAUACGUCGGAUAGCGAAUACUGUCCCUAGUAGAAGGUACAUGAGGAUCACCCAUGUGUCCA | 23.9 | 51.8 | – | – |
| AUACAUGAGGAUCACCCAUGUUACUGGGUCUUAAUAGAACGUAGAAGGAUGAUUUUAUAAAUAACAUAGGAUAUACAAUAUUGU | 181 | 105 | – | – |
| AAGAGCGAUUCUCCCUUCCUACAUGAGGAUCACCCAUGUACGAGAAGGCGCCGCGUAUACAACGGUGAGGAUAUCGUGCGUUAC | 4.45 | 4.98 | – | – |
| UAAAUUUUGUAAGGAUAUACACGAGAUUCAAGUGUAGAAGGUACUUACAUGAGGAUCACCCAUGUAUACAUGGAUCAUAGAUAU | – | – | 305 | 63.9 |
| GGAGGACAUGAGGAUCACCCAUGUGGAUGAACGCUAGGAUAUGCGUGCAGGAAGAGUGGAGCAGAAGGAGUGGGAU | – | – | 26.4 | 19.3 |
| CUCAGACAUGAGGAUCACCCAUGUGAGGAUAUGAUGCGAUCGUCGAAAGACGAUAGCAUCAGAAGGCACAAAUG | 78.4 | 305 | – | – |
| AUACCUUAUGAGAAGGCGGUCAUGAAACAUGAUCGAGGAUAUCAUGUAAACAUGAGGAUCACCCAUGUAUGGGUAUUAUGGUAA | – | – | 44.8 | 10.2 |
| GGUCGUCACAUGAACAUGAGGAUCACCCAUGUAAAUUCUCAUGAGGAUAUGGAUCCUAAUUGGAUCCAGAAGGCGUGGACGACC | – | – | 953 | 457 |
| AUAAAACAUGAGGAUCACCCAUGUAGACAUAUGGGAGGAUAUACUAGAUCGAAAGAUCUAGUAGAAGGCCUUUAUG | – | – | 44.2 | 20.8 |
| GUAUUAAAGAUCCAUUUUUACAACAUGAGGAUCACCCAUGUGCAGGAUAUCGUGUGUUUUAUAUUCGAGAAGGGCAAAUUCAUU | 51.8 | 109 | – | – |

Reference: the EternaBench riboswitch data
